# ChEMBL document CHEMBL1921724, “In search of a cytostatic agent derived from the alkaloid lycorine: synthesis and growth inhibitory properties of lycorine derivatives” (Bioorg Med Chem, 2011)
# How the values were obtained:
# [1] = tested on: PC-3; experiment: Growth inhibition of human PC3 cells after 72 hrs by MTT assay; type: functional; details: PC-3, 72 h
# [2] = tested on: A549; experiment: Growth inhibition of pro-apoptotic stimuli-resistant human A549 cells after 72 hrs by MTT assay; type: functional; details: A549, 72 h
# In short: (§1)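 Cells seeded at 10,000 to 40,000 cells/mL depending on cell type and allowed to attach for 24 h. They were then cultured 72 h with or without compound (untreated control). Living cells were measured by MTT reduction to formazan, read at 570 nm against a 630 nm reference. GI50 was derived from the growth levels.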
# [3] = Growth inhibition of pro-apoptotic stimuli-sensitive human Hs683 cells after 72 hrs by MTT assay; type: functional; details: Hs 683, 72 h; in short: as §1
# [4] = tested on: MCF7; experiment: Growth inhibition of human MCF7 cells after 72 hrs by MTT assay; type: functional; details: MCF7, 72 h
# [5] = tested on: B16-F10; experiment: Growth inhibition of pro-apoptotic stimuli-sensitive mouse B16F10 cells after 72 hrs by MTT assay; type: functional; details: B16-F10, 72 h; in short: as §1
# [6] = Growth inhibition of pro-apoptotic stimuli-resistant human U373 cells after 72 hrs by MTT assay; type: functional, U-373MG ATCC; details: U373 MG; in short: as §1
# [7] = tested on: SK-MEL-28; experiment: Growth inhibition of pro-apoptotic stimuli-resistant human SK-MEL-28 cells after 72 hrs by MTT assay; type: functional; details: SK-MEL-28, 72 h; in short: as §1
# [8] = tested on: T98G; experiment: Growth inhibition of pro-apoptotic stimuli-resistant human T98G cells after 72 hrs by MTT assay; type: functional; in short: as §1
SMILES,GI50 [1],GI50 [2],GI50 [3],GI50 [4],GI50 [5],GI50 [6],GI50 [7],GI50 [8]
CC(=O)O[C@H]1[C@H]2c3cc4c(cc3C(=O)N3CCC(=C[C@@H]1OC(C)=O)[C@H]23)OCO4,> 100 µM,36 µM,49 µM,> 100 µM,75 µM,39 µM,99 µM,32 µM
CC(=O)Oc1cc2c3c(c1)c1cc4c(cc1c(=O)n3CC2)OCO4,33 µM,23 µM,20 µM,50 µM,20 µM,21 µM,> 100 µM,29 µM
CC(=O)O[C@@H]1[C@@H](OC(C)=O)[C@H](O)[C@@]2(O)CCN3C(=O)c4cc5c(cc4[C@H]1[C@H]32)OCO5,> 100 µM,> 100 µM,> 100 µM,> 100 µM,86 µM,> 100 µM,> 100 µM,> 100 µM
O=C1c2cc3c(cc2[C@@H]2[C@H](O)[C@@H](O)C=C4CCN1[C@H]42)OCO3,> 100 µM,> 100 µM,> 100 µM,> 100 µM,> 100 µM,> 100 µM,> 100 µM,> 100 µM
O=c1c2cc3c(cc2c2cc(O)cc4c2n1CC4)OCO3,48 µM,44 µM,40 µM,9 µM,38 µM,49 µM,> 100 µM,41 µM
CC(=O)O[C@H]1[C@H]2c3cc4c(cc3C(=S)N3CCC(=C[C@@H]1OC(C)=O)[C@H]23)OCO4,> 100 µM,57 µM,52 µM,35 µM,30 µM,46 µM,47 µM,57 µM
O=C1c2cc3c(cc2[C@@H]2[C@H](O)[C@@H](O)[C@H](O)[C@@]4(O)CCN1[C@@H]24)OCO3,> 100 µM,> 100 µM,> 100 µM,96 µM,> 100 µM,> 100 µM,> 100 µM,> 100 µM
O[C@@H]1[C@@H](O)[C@H](O)[C@@]2(O)CCN3Cc4cc5c(cc4[C@H]1[C@H]32)OCO5,> 100 µM,> 100 µM,> 100 µM,> 100 µM,83 µM,> 100 µM,> 100 µM,> 100 µM
CC(=O)O[C@@H]1[C@@H](OC(C)=O)[C@H](OC(C)=O)[C@@]2(O)CCN3C(=O)c4cc5c(cc4[C@H]1[C@H]32)OCO5,> 100 µM,> 100 µM,> 100 µM,> 100 µM,> 100 µM,> 100 µM,> 100 µM,> 100 µM
CC(=O)O[C@@H]1[C@@H](OC(C)=O)[C@H](OC(C)=O)C2=CCN3C(=O)c4cc5c(cc4[C@H]1[C@@H]23)OCO5,> 100 µM,> 100 µM,> 100 µM,> 100 µM,83 µM,> 100 µM,> 100 µM,> 100 µM
O=C1c2cc3c(cc2[C@@H]2[C@H](O)[C@@H](O)[C@H](O)C4=CCN1[C@H]42)OCO3,> 100 µM,> 100 µM,> 100 µM,> 100 µM,> 100 µM,> 100 µM,> 100 µM,> 100 µM
CC(C)(C)C(=O)O[C@H]1C=C2CCN3Cc4cc5c(cc4[C@H]([C@@H]1O)[C@@H]23)OCO5,12 µM,7 µM,15 µM,36 µM,5 µM,9 µM,10 µM,12 µM
O=C1C=C2CCN3Cc4cc5c(cc4[C@H]([C@@H]1O)[C@@H]23)OCO5,92 µM,4 µM,3 µM,35 µM,16 µM,45 µM,> 100 µM,38 µM
